# Only some compounds are listed: those with a hit (about 1.5% of all), similar ones and a draw of the others.
# HEK293 NFkB inh: inhibitors of the PMA/ionomycin-induced NF-kB reporter in HEK293 cells | AID 465 | HEK-293 NF-kB luciferase reporter, luminescence | actives 0.21% (n = 62,000) | inhibition, % at 3 µM;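 active means inhibition above the mean of all tested compounds plus 3 SD, cut at about 40% in these data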;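 further: 0% = stimulated DMSO wells and 100% = 10 µM reference inhibitor 5653914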
#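 Reagent: PMA plus ionomycin mix as NF-kB-activating stimulus. Assay system: NF-kB luciferase reporter HEK-293 cells. Technique: luminescence from luciferase substrate reagent. Incubation: 1 h compound pre-incubation, 16 h PMA/ionomycin at 37 °C. Benchmarks: DMSO only as uninhibited control, 10 µM reference inhibitor as full inhibition. Repeats: tested once.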
# Plk1 PBD FP: blocks phosphopeptide binding to human Plk1 polo box domain. P53350. Plk1 PBD phosphopeptide binding, fluorescence polarization. inhibition, %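 (tested at about 20 µM)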. actives 0.13% (n = 97,000); in the data active means inhibition above about 34%, passing the limit was not always enough
# PLK1 inh: blocks human PLK1 kinase activity. inhibition, % at 10 µM. actives 0.53% (n = 97,000). AID 619. recombinant PLK1 kinase, TR-FRET peptide phosphorylation. P53350;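 active means inhibition of 50% or more in the single-concentration screen; inactive means inhibition below 50%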;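 further: 0% = DMSO max control and 100% = H-89 dihydrochloride min control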
# PTK2B oligo ant: antagonists of human Pyk2 oligomerization | Q14289 | Q293 cells, Pyk2 FERM NanoBiT luminescence; hits give low values | z-score (the deposit names both 25 µM and 10 µM) | actives 0.83% (n = 99,000);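 active means Z-score of -3 or lower, scaled per plate to the spread of control and sample wells; inactive means z-score above -3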;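 further: negative z-score means lost luminescence so less FERM oligomerization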
# AP ELISA ortho: orthogonal test for alternative complement pathway inhibitors; inhibition, % at 5 µM; Human serum alternative complement pathway, LPS-coated ELISA, C3 deposition; tested in compound mixtures; AID 1235; actives 0.08% (n = 62,000);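 active means inhibition above 30% in each of the two pooled mixtures holding the compound, so the lower value exceeds 30%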;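 further: 0% = serum in Mg-EGTA without compound and 100% = EDTA serum blank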
#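 Assay system: Human serum alternative complement pathway, C3 deposition on LPS-coated wells | Incubation: 1 h serum-compound exposure at 37 °C | Doses: 5 µM per compound in ten-compound mixtures | Read-out: Percent inhibition | Technique: ELISA with HRP anti-human C3 antibody, TMB substrate, absorbance 450 nm | Replication: Two pool placements per compound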
# HePTP inhibitor: blocks human HePTP tyrosine phosphatase. recombinant HePTP phosphatase activity, OD absorbance. inhibition, % at 20 µM. actives 0.64% (n = 110,000). AID 521; in the data active means inhibition above about 50%;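 further: plate controls were vehicle for no effect and reference inhibitor for full effect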
# Target sequence (P35236 whole entry, looked up): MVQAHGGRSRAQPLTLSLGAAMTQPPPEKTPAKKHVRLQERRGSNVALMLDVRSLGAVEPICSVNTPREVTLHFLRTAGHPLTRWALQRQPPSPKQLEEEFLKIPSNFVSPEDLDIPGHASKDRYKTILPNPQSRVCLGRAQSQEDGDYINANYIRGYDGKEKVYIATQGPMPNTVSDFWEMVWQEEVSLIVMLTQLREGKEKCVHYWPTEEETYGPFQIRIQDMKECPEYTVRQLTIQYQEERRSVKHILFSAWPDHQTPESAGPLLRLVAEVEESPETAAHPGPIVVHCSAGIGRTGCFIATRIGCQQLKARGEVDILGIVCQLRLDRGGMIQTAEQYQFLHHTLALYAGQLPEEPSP
# Redox H2O2 DR: generates H2O2 by redox cycling, flagging false Plk1 PBD hits | redox cycling H2O2 generation, DTT, counter-screen | EC50, µM | 120 tested, under 10 active | shares compounds with Plk1 PBD FP; call rule not given here
# The depositor's hits bear a star; . = no result shown.
SMILES,HEK293 NFkB inh,Plk1 PBD FP,PLK1 inh,PTK2B oligo ant,AP ELISA ortho,HePTP inhibitor,Redox H2O2 DR
CCn1c(SCC(=O)O)nc2sc3c(c2c1=O)CCC3,.,11,-1,0.06,.,.,.
CCCc1nc2ccccc2n1C(=O)c1ccccc1C(=O)O,.,.,.,.,.,-3,.
CC(=O)N1CCc2cc(Br)cc(S(=O)(=O)NCc3ccccn3)c21,26,56*,-4,-0.33,18,9,>50
O=C1NN(c2ccccc2)C(=O)/C1=C/c1cccc(O)c1,.,.,.,.,.,-15,.
O=C1CC(N(Cc2ccc3c(c2)OCO3)C(=S)Nc2ccccc2)C(=O)N1c1ccc(Cl)cc1 (centres undefined),.,.,.,.,.,-10,.
COc1cc(NC(=O)COc2ccc(C)cc2)ccc1NC(=O)c1ccco1,.,.,.,.,.,-9,.
Cc1ccc(C(=O)c2c[nH]c(C(=O)NCCCN3CCOCC3)c2)cc1,.,58*,-3,1.5,.,.,>50
COc1ccc(/C=N/N2C(=O)c3ccccc3NC2c2ccc(OC)cc2)cc1 (centres undefined),.,.,.,.,.,-10,.
CCCc1nc2sc3c(c2c(=O)n1NC(=O)CCC(=O)O)CCCC3,.,46*,-5,0.32,.,.,>50
CCC(=O)Nc1ccc(-c2nnc(SCC(=O)Nc3nccs3)n2C)cc1,2,47*,19,0.42,2,12,>50
O=C1c2cccc3c(N4CCCCC4)ccc(c23)C(=O)N1c1ccc(Cl)cc1,.,.,.,.,.,4,.
O=C(NC1(C(F)(F)F)NC(=O)N(CC2CCCCC2)C1=O)c1ccco1 (centres undefined),15,63*,-3,-1.1,-3,-1,>50
Cc1ccc(C(=O)Nc2cnc3sc(C)nn3c2=O)cc1,-17,34*,-15,-0.29,4,-2,>50
O=C(Cc1ccc(Cl)cc1)NCCN1CCCC1,6,48*,-11,0.36,0,6,>50
CC(C)Sc1nc(N2CCOCC2)c2c(c1C#N)CC(C)(C)N(C)C2,.,48*,8,0.43,.,.,>50
O=[N+]([O-])c1ccc(/C=C(Cl)/C=N\n2cnnc2)cc1,.,.,.,.,.,-3,.
Cc1ccc(S(N)(=O)=O)cc1NC(=O)c1ccc([N+](=O)[O-])cc1Cl,.,.,.,.,.,2,.
CN(C)c1ccc(C(=O)Nc2nc3c(s2)CCCC3)cc1,-52,46*,-3,.,8,4,>50
CC(C)(C)NC(=O)CC(CC(=O)O)c1ccccc1 (centres undefined),5,45*,-4,.,11,12,>50
CCN(CC)S(=O)(=O)c1ccc(Cl)c(C(=O)Nc2cccc(F)c2)c1,.,.,.,.,.,4,.
Cn1c(-c2cc3ccc(OC(=O)C(C)(C)C)cc3oc2=O)nc2ccccc21,.,37*,-14,-0.51,.,.,>50
Cc1oc2c(c1C(=O)c1ccccc1)C(=O)C(=O)c1ccccc1-2,.,124*,0,-2.2,.,.,>50
O=C(Nc1cccn(Cc2c(Cl)cccc2Cl)c1=O)c1c(Cl)cccc1Cl,.,51*,-10,-1.3,.,.,>50
Cc1ccccc1Oc1ncnc2oc(-c3ccccc3)cc12,.,68*,-7,-0.31,.,.,>50
COc1cccc(OC)c1C(=O)N1CCN(c2ccccn2)CC1,24,38*,-12,-1.1,10,6,>50
SMILES,HEK293 NFkB inh,Plk1 PBD FP,PLK1 inh,PTK2B oligo ant,AP ELISA ortho,HePTP inhibitor,Redox H2O2 DR
O=S(=O)(Cc1ccccc1)CC(O)COCc1ccc(Cl)cc1 (centres undefined),.,.,.,.,.,-4,.
Cn1nc(-c2ccc(Cl)cc2)nc2c(=O)n(C)c(=O)nc1-2,.,65*,2,.,.,.,>50
COc1ccc(/C=N/N=C(\N)c2nonc2N)c(OC)c1,.,.,.,.,.,-15,.
CCOC(=O)/C=C(\C)N1N=C(c2ccccc2)CC1c1ccccc1[N+](=O)[O-] (centres undefined),.,.,.,.,.,9,.
CCc1ccc(CN2CCN(Cc3ccc(OC)cc3OC)CC2)cc1,.,.,.,.,.,8,.
COC(=O)C1=C(C)N(Cc2cccnc2)C(=O)/C1=C\c1ccc(Br)cc1,.,.,.,.,.,-8,.
O=C1CCC(C(=O)O)(c2ccccc2)C1 (centres undefined),8,46*,-9,.,5,5,>50
CCC1=NN2C(=N)/C(=C/c3ccc(OC(=O)c4ccc(F)cc4)c(OC)c3)C(=O)N=C2S1,.,.,.,.,.,8,.
COc1ccc(C(C)C)cc1S(=O)(=O)Nc1ccc(Cl)cn1,16,47*,-14,0.01,-7,11,>50
COc1ccc(NC(=O)CSc2nc(C)c3c(c2C#N)CCCC3)cc1,.,-17,-11,-2.3,.,.,.
Cc1nc(N)sc1C(=O)N/N=C/c1ccc(O)cc1,.,.,.,.,.,9,.
O=C(CC1C(=O)NCCN1C(=S)Nc1ccccc1)Nc1ccc2c(c1)OCCO2 (centres undefined),.,43*,-1,-1,.,.,>50
N#Cc1c(/N=C/c2ccccc2)oc(-c2ccccc2)c1-c1ccccc1,.,-8,-5,-0.22,.,.,.
CCn1cc(C(=O)NC2CCC(C)CC2)c(=O)c2cc(S(=O)(=O)N3CCCCC3)ccc21 (centres undefined),-5,-29,-14,.,6,-3,.
Cc1ccc2cc(C(c3nnnn3C3CCCC3)N3CCN(c4ccccc4)CC3)c(=O)[nH]c2c1 (centres undefined),9,61*,-5,1.9,12,8,>50
Cc1ccccc1NS(=O)(=O)c1cc(C(=O)NCc2ccco2)ccc1C,2,38*,-3,-0.57,12,2,>50
Cn1c(=O)c(NCCO)c2c3c(cccc31)C(=O)c1ccccc1-2,19,96*,-194,0.31,6,9,>50
C=CCn1c2ccccc2c2nnc(SC)nc21,.,.,.,.,.,8,.
CC(=O)N(/N=C1\Sc2ccccc2C1=O)c1ccccc1,.,101*,-5,-1.6,.,.,>50
Cc1cccc(-n2c(CCn3nc(C)c([N+](=O)[O-])c3C)n[nH]c2=S)c1,.,46*,-7,0.06,.,.,>50
CC1CCCCC12NC(=O)N(CC(=O)NC(=O)NCc1ccco1)C2=O (centres undefined),.,-18,-11,0.55,.,.,.
c1ccc(NCc2nnc3n2CCCCC3)cc1,11,45*,-17,-0.18,4,2,>50
Cc1ccc(NC2=C/C(=N\S(=O)(=O)c3cccs3)c3ccccc3C2=O)c(C)c1,.,62*,5,-3.7*,.,.,>50
COc1ccc(N(CC(=O)NCC2CCCO2)S(=O)(=O)c2ccc(C)cc2)cc1 (centres undefined),.,.,.,.,.,-9,.
Nc1ccc2c(c1)C(=O)C(=O)c1ccccc1-2,.,95*,-1,-4.1*,.,.,>50
O=C(O)c1ccc(COc2ccc(CO)cc2Cl)cc1,-8,5,-4,-0.56,11,2,.
Cc1cc(C)n(-c2nnc3n2N=C(c2ccccc2)CS3)n1,-11,46*,-4,-0.15,1,10,>50
CC(=O)N(/N=C1\Sc2ccccc2C1=O)c1ccccc1C,.,125*,-15,-2.2,.,.,>50
O=C(NCCO)Nc1ccc(Cc2ccc(NC(=O)NCCO)cc2)cc1,.,.,.,.,.,13,.

# Source: PubChem (several laboratories)
